Data as given in ChEMBL document CHEMBL1124260, “Synthesis and antitumor activity of quaternary ellipticine glycosides, a series of novel and highly active antitumor agents” (1988).

Tests used:
Type in all cases: functional
Mus musculus [1] = assay: Number of survivors out of 6 ip implanted L1210 leukemia mouse tested after 80 days at 10 mg/kg; details: route intraperitoneal
In short: (§1)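 Female BDF1 mice implanted ip with ascitic fluid holding 10^5 L1210 cells. Saline-dissolved drug given ip daily on days 1-5, starting 24 h after implant. Six mice per dose group, followed 80 days. Survivors/total counted at day 80; ILS % from mean survival time vs controls.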

Mus musculus [2] = assay: Antitumor activity against ip implanted L1210 leukemia in mouse after ip administration of 10 mg/kg for 5 days expressed as increase in mean life span; details: route intraperitoneal; for ILS: 10 mg/kg; for ILS at 10 mg/kg: Mus musculus, L1210, ip, 120 h
In short: (§2)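 Drug was dissolved in 0.9% NaCl, diluted just before use and given ip once daily for 5 consecutive days, starting 24 h after transplant. ILS % = mean survival time of treated vs control mice, observed for 80 days.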

Mus musculus [3] = assay: Number of survivors out of 6 ip implanted L1210 leukemia mouse, tested after 80 days at 30 mg/kg; details: route intraperitoneal; in short: as §1
Mus musculus [4] = assay: Antitumor activity against ip implanted L1210 leukemia in mouse after ip administration of 30 mg/kg for 5 days expressed as increase in mean life span; details: route intraperitoneal; for ILS at 30 mg/kg: Mus musculus, L1210, ip, 120 h; for ILS: 30 mg/kg; in short: as §2
Mus musculus [5] = assay: Antitumor activity against ip implanted L1210 leukemia in mouse after ip administration of 40 mg/kg for 5 days expressed as increase in mean life span; details: 120 h, route intraperitoneal; in short: as §2
Mus musculus [6] = assay: Number of survivors out of 6 ip implanted L1210 leukemia mouse tested after 80 days at 40 mg/kg; details: route intraperitoneal; in short: as §1
Mus musculus [7] = assay: Antitumor activity against ip implanted L1210 leukemia in mouse after ip administration of 20 mg/kg for 5 days expressed as increase in mean life span; details: 120 h, route intraperitoneal; in short: as §2
Mus musculus [8] = assay: Number of survivors out of 6 ip implanted L1210 leukemia mouse tested after 80 days at 20 mg/kg; details: route intraperitoneal; in short: as §1
Mus musculus [9] = assay: Number of survivors out of 6 ip implanted L1210 leukemia mouse tested after 80 days at 5 mg/kg; details: route intraperitoneal; in short: as §1
Mus musculus [10] = assay: Antitumor activity against ip implanted L1210 leukemia in mouse after ip administration of 5 mg/kg for 5 days expressed as increase in mean life span; details: route intraperitoneal; for ILS: 5 mg/kg; for ILS at 5 mg/kg: Mus musculus, L1210, ip, 120 h; in short: as §2

Cc1c2cc[n+]([C@@H]3O[C@H](CO)[C@H](O)[C@@H]3O)cc2c(C)c2c1[nH]c1ccc(O)cc12.[Cl-] (stereo in doubt; 43b)
Cures (Mus musculus [1]): 3
ILS (Mus musculus [2]): >552%

CC(=O)N[C@@H]1[C@@H](O)[C@H](O)[C@@H](CO)O[C@H]1[n+]1ccc2c(C)c3[nH]c4ccc(O)cc4c3c(C)c2c1.[Cl-]
Cures (Mus musculus [3]): 0
ILS at 30 mg/kg (Mus musculus [4]): 39%

Cc1c2cc[n+]([C@@H]3O[C@H](C)[C@H](O)[C@H](O)[C@H]3O)cc2c(C)c2c1[nH]c1ccccc12.[Br-]
Cures (Mus musculus [3]): 0
ILS at 30 mg/kg (Mus musculus [4]): 20%

CC(=O)[O-].Cc1c2cc[n+](C3OC(C)C(O)C(O)C3O)cc2c(C)c2c1[nH]c1ccc(O)cc12 (configuration not stated)
Cures (Mus musculus [3]): 3
ILS at 30 mg/kg (Mus musculus [4]): > 615%

COc1ccc2[nH]c3c(C)c4cc[n+](C5OC(CO)C(O)C(O)C5O)cc4c(C)c3c2c1.[Br-] (configuration not stated)
Cures (Mus musculus [1]): 0
ILS at 10 mg/kg (Mus musculus [2]): 14%

Cc1c2cc[n+]([C@H]3O[C@H](CO)[C@@H](O)[C@H]3O)cc2c(C)c2c1[nH]c1ccc(O)cc12.[Br-]
Cures (Mus musculus [1]): 0
ILS at 10 mg/kg (Mus musculus [2]): 138%

Cc1c2cc[n+]([C@@H]3O[C@H](CO)[C@@H](O)[C@@H](O)[C@H]3O)cc2c(C)c2c1[nH]c1ccc(O)cc12.[Br-]
Cures (Mus musculus [1]): 1
ILS at 10 mg/kg (Mus musculus [2]): > 254%

COc1ccc2[nH]c3c(C)c4cc[n+](C5O[C@@H](C)[C@H](O)[C@@H](O)[C@H]5O)cc4c(C)c3c2c1.[Br-] (some centres not stated)
Cures (Mus musculus [3]): 0
ILS at 30 mg/kg (Mus musculus [4]): 56%

Cc1c2cc[n+]([C@@H]3OC[C@@H](O)[C@@H](O)[C@H]3O)cc2c(C)c2c1[nH]c1ccc(O)cc12.[Br-] (stereo in doubt; 48b)
Cures (Mus musculus [3]; 30 mg/kg): 6
ILS (Mus musculus [4]): >944%

Cc1c2cc[n+](C3O[C@H](CO)[C@@H](O)[C@H]3O)cc2c(C)c2c1[nH]c1ccc(O)cc12.[Br-] (some centres not stated)
Cures (Mus musculus [3]): 2
ILS at 30 mg/kg (Mus musculus [4]): > 387%

Cc1c2cc[n+]([C@@H]3OC[C@@H](O)[C@@H](O)[C@H]3O)cc2c(C)c2c1[nH]c1ccc(O)cc12.[Br-]
Cures (Mus musculus [1]): 2
ILS at 10 mg/kg (Mus musculus [2]): > 396%

COc1ccc2[nH]c3c(C)c4cc[n+](C5OCC(O)C(O)C5O)cc4c(C)c3c2c1.[Br-] (configuration not stated)
Cures (Mus musculus [3]): 0
ILS at 30 mg/kg (Mus musculus [4]): 56%

Cc1c2cc[n+](C3OC(CO)C(O)C(O)C3O)cc2c(C)c2c1[nH]c1ccccc12.[Br-] (configuration not stated)
ILS at 40 mg/kg (Mus musculus [5]): 39%
Cures (Mus musculus [6]): 0

Br.CC(=O)[O-].Cc1c2cc[n+](C3O[C@H](C)[C@@H](O)[C@@H]3O)cc2c(C)c2c1[nH]c1ccc(O)cc12 (some centres not stated)
Cures (Mus musculus [3]): 1
ILS at 30 mg/kg (Mus musculus [4]): > 217%

Cc1c2cc[n+]([C@@H]3O[C@@H](C)[C@H](O)[C@H]3O)cc2c(C)c2c1[nH]c1ccc(O)cc12.[Cl-]
Cures (Mus musculus [3]): 1

Cc1c2cc[n+]([C@@H]3O[C@H](CO)[C@H](O)[C@H](O)[C@H]3O)cc2c(C)c2c1[nH]c1ccc(O)cc12.[Br-]
ILS at 20 mg/kg (Mus musculus [7]): > 729%
Cures (Mus musculus [8]): 4

Cc1c2cc[n+]([C@@H]3OC[C@@H](O)[C@@H](O)[C@H]3O)cc2c(C)c2c1[nH]c1ccc(O)cc12.[Br-] (stereo in doubt; 48a)
Cures (Mus musculus [3]; 30 mg/kg): 0
ILS (Mus musculus [4]): 112%

CC(=O)N[C@@H]1[C@@H](O)[C@@H](O)[C@@H](CO)O[C@H]1[n+]1ccc2c(C)c3[nH]c4ccc(O)cc4c3c(C)c2c1.[Cl-]
Cures (Mus musculus [3]): 0
ILS at 30 mg/kg (Mus musculus [4]): 8%

Cc1c2cc[n+]([C@@H]3O[C@H](C)[C@@H](O)[C@H]3O)cc2c(C)c2c1[nH]c1ccc(O)cc12.[Cl-]
Cures (Mus musculus [3]): 1
ILS at 30 mg/kg (Mus musculus [4]): > 230%

Cc1c2cc[n+](C3CC(O)C(CO)O3)cc2c(C)c2c1[nH]c1ccc(O)cc12.[Cl-] (configuration not stated)
Cures (Mus musculus [1]): 2
ILS at 10 mg/kg (Mus musculus [2]): > 390%

Cc1c2cc[n+]([C@H]3O[C@@H](C)[C@H](O)[C@@H](O)[C@H]3O)cc2c(C)c2c1[nH]c1ccc(O)cc12.[Br-]
ILS at 40 mg/kg (Mus musculus [5]): 78%
Cures (Mus musculus [6]): 0

Cc1c2cc[n+]([C@@H]3O[C@H](C)[C@H](O)[C@H](O)[C@H]3O)cc2c(C)c2c1[nH]c1ccc(O)cc12.[Br-]
Cures (Mus musculus [3]): 0
ILS at 30 mg/kg (Mus musculus [4]): 124%

Cc1c2cc[n+]([C@H]3O[C@@H](C)[C@@H](O)[C@@H](O)[C@@H]3O)cc2c(C)c2c1[nH]c1ccc(O)cc12.[Br-] (stereo in doubt; 53b)
Cures (Mus musculus [3]; 30 mg/kg): 3
ILS (Mus musculus [4]): >583%

CC(=O)[O-].Cc1c2cc[n+]([C@H]3O[C@@H](CO)[C@H](O)[C@H]3O)cc2c(C)c2c1[nH]c1ccc(O)cc12
Cures (Mus musculus [3]): 1
ILS at 30 mg/kg (Mus musculus [4]): > 269%

Cc1c2cc[n+](C3O[C@@H](CO)[C@H](O)[C@@H]3O)cc2c(C)c2c1[nH]c1ccccc12.[Br-] (some centres not stated)
ILS at 20 mg/kg (Mus musculus [7]): 80%
Cures (Mus musculus [8]): 0

Cc1c2cc[n+](C3O[C@@H](C)[C@H](O)[C@@H](O)[C@H]3O)cc2c(C)c2c1[nH]c1ccccc12.[Br-] (some centres not stated)
ILS at 40 mg/kg (Mus musculus [5]): 40%
Cures (Mus musculus [6]): 0

Cc1c2cc[n+]([C@H]3O[C@@H](CO)[C@H](O)[C@@H](O)[C@@H]3O)cc2c(C)c2c1[nH]c1ccc(O)cc12.[Br-] (stereo in doubt; 63b)
Cures (Mus musculus [9]; 5 mg/kg): 0
ILS (Mus musculus [10]): 58%

Cc1c2cc[n+]([C@H]3O[C@@H](CO)[C@H](O)[C@@H](O)[C@@H]3O)cc2c(C)c2c1[nH]c1ccc(O)cc12.[Br-] (stereo in doubt; 64b)
Cures (Mus musculus [9]; 5 mg/kg): 2
ILS (Mus musculus [10]): >362%

Cc1c2cc[n+]([C@H]3O[C@@H](CO)[C@H](O)[C@@H](O)[C@@H]3O)cc2c(C)c2c1[nH]c1ccc(O)cc12.[Br-] (stereo in doubt; 63a)
ILS (Mus musculus [2]): 52%

CC(=O)[O-].Cc1c2cc[n+]([C@@H]3O[C@H](CO)[C@@H](O)[C@@H]3O)cc2c(C)c2c1[nH]c1ccc(O)cc12
Cures (Mus musculus [3]): 1
ILS at 30 mg/kg (Mus musculus [4]): > 262%

Cc1c2cc[n+]([C@H]3O[C@@H](CO)[C@H](O)[C@@H](O)[C@@H]3O)cc2c(C)c2c1[nH]c1ccc(O)cc12.[Br-] (stereo in doubt; 65)
Cures (Mus musculus [1]; 10 mg/kg): 1
ILS (Mus musculus [2]): >212%

Cc1c2cc[n+]([C@H]3O[C@@H](CO)[C@H](O)[C@@H](O)[C@@H]3O)cc2c(C)c2c1[nH]c1ccc(O)cc12.[Br-] (stereo in doubt; 64a)
Cures (Mus musculus [1]; 10 mg/kg): 0
ILS (Mus musculus [2]): 88%

Cc1c2cc[n+]([C@H]3O[C@H](CO)[C@@H](O)[C@@H]3O)cc2c(C)c2c1[nH]c1ccc(O)cc12.[Br-]
ILS at 20 mg/kg (Mus musculus [7]): 91%
Cures (Mus musculus [1]): 2
ILS at 10 mg/kg (Mus musculus [2]): > 379%
Cures (Mus musculus [8]): 0

Cc1c2cc[n+]([C@H]3OC[C@@H](O)[C@@H](O)[C@@H]3O)cc2c(C)c2c1[nH]c1ccc(O)cc12.[Br-]
ILS at 20 mg/kg (Mus musculus [7]): > 606%
Cures (Mus musculus [8]): 3

Cc1c2cc[n+]([C@H]3O[C@@H](CO)[C@H](O)[C@@H]3O)cc2c(C)c2c1[nH]c1ccc(O)cc12.[Br-]
Cures (Mus musculus [1]): 2
ILS at 10 mg/kg (Mus musculus [2]): > 391%

COc1ccc2[nH]c3c(C)c4cc[n+](C5O[C@@H](CO)[C@H](O)[C@@H]5O)cc4c(C)c3c2c1.[Br-] (some centres not stated)
Cures (Mus musculus [3]): 0
ILS at 30 mg/kg (Mus musculus [4]): 76%

COc1ccc2[nH]c3c(C)c4cc[n+]([C@@H]5O[C@H](C)[C@H](O)[C@H](O)[C@H]5O)cc4c(C)c3c2c1.[Br-]
Cures (Mus musculus [3]): 0
ILS at 30 mg/kg (Mus musculus [4]): 20%

Cc1c2cc[n+]([C@@H]3OC[C@@H](O)[C@@H](O)[C@H]3O)cc2c(C)c2c1[nH]c1ccc(O)cc12.[Br-] (stereo in doubt; 50a)
Cures (Mus musculus [3]; 30 mg/kg): 5
ILS (Mus musculus [4]): >857%

Cc1c2cc[n+]([C@H]3OC[C@@H](O)[C@H](O)[C@@H]3O)cc2c(C)c2c1[nH]c1ccc(O)cc12.[Cl-]
Cures (Mus musculus [1]): 4
ILS at 10 mg/kg (Mus musculus [2]): > 651%

Cc1c2cc[n+](C3OC(C(N)=O)C(O)C(O)C3O)cc2c(C)c2c1[nH]c1ccc(O)cc12.[Br-] (configuration not stated)
Cures (Mus musculus [9]): 0
ILS at 5 mg/kg (Mus musculus [10]): 49%

Cc1c2cc[n+](C3OC[C@@H](O)[C@H]3O)cc2c(C)c2c1[nH]c1ccc(O)cc12.[Cl-] (some centres not stated)
Cures (Mus musculus [9]): 0
ILS at 5 mg/kg (Mus musculus [10]): 122%
